Source: PubChem
Sampled rows, rich in hits. Any-hit rate of the full collection: about 4.8%.
Efflux pump inh = inhibitors of Candida efflux pumps in yeast, primary screen, S. cerevisiae, Nile Red, multiplex. AID 485275, 2010. inhibition, % at 10 µM. S. cerevisiae Candida pump triplex. actives 0.44% (n = 330,000);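 active means plate passing quality check with inhibition over a set limit, or well fluorescence over plate mean plus 4 SD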;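 further: Nile Red retained in pooled yeast measured as flow cytometry median fluorescence; 0% = buffer negative control and 100% = Enniatin B positive control; higher means more Nile Red kept so more efflux inhibition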
WT yeast gro inh = growth inhibition of WT strain, primary screen, mitochondrial fusion inhibitor project, WT and mutant strains, chemical genetic | mitochondrial fusion phenotypic screen | inhibition, % at 10 µM | actives 2.1% (n = 190,000) | AID 1362, 2008; in the data active means inhibition above about 58%; tested in S. cerevisiae
T cruzi inh = inhibitors of intracellular T. cruzi growth, primary screen, luminescence, NIH3T3 host cells; T. cruzi beta-gal in NIH3T3, 90 h; inhibition, % (test concentration not listed); actives 1.4% (n = 300,000); AID 1885, 2009;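 active means mean inhibition across valid replicates above about 55%, limit read from the data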;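 further: signal also drops with host cell toxicity which is not excluded here; 0% = plate median of DMSO wells and 100% = zero luminescence signal; higher percent means less beta-gal luminescence so fewer parasites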
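System: Mouse NIH/3T3 fibroblasts infected with β-gal-expressing T. cruzi Tulahuen C4 | Quantity: NIH/3T3 cells, 5,000 per well | Reagent: 5000 reporter trypomastigotes per well | Dosing: Compound pinned at 50 nL/well, DMSO | Schedule: 3 h host attachment, then at least 90 h co-culture | Detection: GalScreen luminescence, 60 min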
Beta apoptosis = inhibitors of cytokine-induced beta cell apoptosis, primary screen, luminescence; INS-1E cytokine-induced death, ATP luminescence, 48 h; percent of positive-control rescue, neutral wells zero; protection from apoptosis, % (no concentration beside the values); actives 0.8% (n = 300,000); AID 435005, 2010;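 active means Every replicate reaches about 75%, or at least half do and their mean reaches it too, limit read from the data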;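 further: 0% = cytokine-treated negative control wells and 100% = positive control rescue; higher means more ATP so stronger rescue from cytokine killing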
CSC inhib = cancer stem cell viability inhibitors, primary screen, luminescence; actives 1.1% (n = 300,000); cancer stem cell-like cells viability; AID 2717, 2010; inhibition, % at 7.5 µM; in the data active means inhibition above about 75%; tested in HMLE shEcad cells
Mot1-301 SUMO = yeast Mot1-301 growth rescue at high temperature, primary screen, SUMOylation pathway inhibitor project, S. cerevisiae, ATP luminescence, 38.5C; growth rescue, % at 18.8 µM; actives 1% (n = 320,000); S. cerevisiae Mot1-301 growth rescue; percent above DMSO median, 100 means doubled;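 active means every valid replicate shows activation above 250% relative to neutral control wells; inactive means the rest, any valid replicate at or below 250%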;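 further: OY570 slx delta 5 strain wells were the positive control but not used for scaling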
Yeast Mot1 SUMO = growth restoration of Mot1-301 yeast on galactose, dose response, SUMO pathway inhibitor project, whole organism, S. cerevisiae, ATP luminescence, cherry-picked samples. shares compounds with Mot1-301 SUMO. S. cerevisiae Mot1-301 galactose growth, 24 h; -100 = growth of slx-deleted rescue strain. growth activity, percent, % at 42 µM. 2,300 tested, under 10 active;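 active means Signal drops as the depositor expects, and the fitted half-maximal dose is no more than ten times the top valid tested dose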;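 further: more negative values mean stronger growth rescue toward the control strain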
Numbers without * were called inactive; x = no result given; + = active, no number.

SMILES	Efflux pump inh	WT yeast gro inh	T cruzi inh	Beta apoptosis	CSC inhib	Mot1-301 SUMO	Yeast Mot1 SUMO
C=CCN1C(=O)c2ccc(C(=O)N3CCN(S(=O)(=O)c4cccc([N+](=O)[O-])c4)CC3)cc2C1=O	0.1	x	x	1.1	0.4	-7.4	x
COc1ccc(CN(C(=O)c2cc3ccccc3oc2=O)C2CCS(=O)(=O)C2)cc1OC (stereo not given)	0.1	x	-14.9	1.1	x	157.2	x
CCN(CC)CCN(C(=O)c1ccc([N+](=O)[O-])cc1)c1nc2ccc(OC)cc2s1	0.1	-5.3	43.5	-2.7	-18.9	7.4	x
O=C(CCCl)N1CCCC2(CCCCC2)C1	-0.1	x	0.9	-7.8	-12.1	-13.8	x
O=C(CN1CCN(Cc2ccc(Cl)cc2)CC1)N/N=C/c1ccncc1	-0.1	4.2	24.0	0.1	-7.7	373.6*	0.0
CCCCCCCCc1nc(SCC(C)=O)n[nH]1	0.0	x	-11.1	0.0	-7.2	698.7*	-0.6
CC(C)CCn1nnnc1CN1CCN(c2ccccc2)CC1	0.0	-16.4	-4.2	-2.0	-7.8	8.4	x
Cc1ccc(N(C(C)C(=O)O)S(=O)(=O)c2c(C)n[nH]c2C)cc1 (stereo not given)	0.0	-16.0	-9.4	x	-3.4	530.7*	0.2
COc1ccc2c(c1)[C@H]1[C@H](CO2)[C@H](c2ccccc2)[C@]2(C)C(=O)Nc3cc(F)ccc3C(=O)N12	0.1	x	x	8.6	x	375.5*	-1.0
CCCCCCCN1CCC(=O)N([C@H](CO)CC(C)C)CC1	0.0	x	-6.6	1.3	7.3	-0.2	x
CCCCc1ccc(-c2csc(/C(C#N)=C/c3ccc(C)o3)n2)cc1	0.2	1.3	-0.5	0.3	6.6	-29.3	x
CC(=O)c1cccc(N2C(=NC(=O)C3CCCCC3)SC3CS(=O)(=O)CC32)c1 (stereo not given)	-0.1	x	-2.9	1.4	-12.4	476.9*	0.2
Cc1ccc(C2=NN(CC(=O)NCc3cccs3)C(=O)CC2)cc1	-0.1	-13.1	-0.2	1.1	-14.1	399.1*	0.0
CCOC(=O)N1CCC(NC(=O)c2ccc(CS(=O)c3cccc(Cl)c3)o2)CC1 (stereo not given)	-0.1	x	-2.0	10.2	-8.4	-5.1	x
CC(=O)NC(C)c1cc(F)c2cccnc2c1O (stereo not given)	-0.1	x	x	-7.8	-4.4	2.9	x
CCOc1cc(C#N)ccc1OCC(=O)N1CCN(C(=O)c2cccs2)CC1	0.0	x	x	-4.2	x	-8.4	x
N#C/C(=C\c1ccc(OCc2ccccc2)cc1)C(=O)Nc1ccc(C(=O)O)cc1	0.1	x	2.9	5.8	-12.1	105.3	x
CCNC(=O)/C(=C\C=C\c1ccccc1)NC(=O)c1ccc(Br)o1	0.6	-23.6	2.9	-8.5	7.8	-0.6	x
CCCCn1c(=O)c(CCC(=O)OCC(=O)Nc2ccc(F)c(Cl)c2)nc2ccccc21	0.2	-8.1	-3.7	-8.0	-21.9	13.7	x
COc1ccc(C(=O)/C=C/C(=O)N(Cc2ccccc2OC)C(C(=O)NC2CCCCC2)c2ccncc2)c(O)c1 (stereo not given)	-0.1	14.8	22.9	7.2	x	0.6	x
COc1cccc(/C=C2\SC(N3CCC(C)CC3)=NC2=O)c1OC	0.0	x	9.9	-1.0	-6.2	614.9*	-0.3
COC(=O)CCC(=O)OC1(C)C(=O)C=C2C=C(C3CC3)N(Cc3ccc4c(c3)OCO4)C=C2C1=O (stereo not given)	0.3	x	16.1	-0.1	18.0	880.8*	0.2
COc1ccc(NC(=O)CCCc2ccccc2)cc1OC	0.1	x	0.8	-5.8	-6.5	382.4*	-0.4
COc1ccc(NC(=O)c2cc(C)no2)cc1Cl	0.2	x	-3.2	-2.3	x	431.9*	-0.2
Cc1ccc(NC(=O)CC2CS(=O)(=O)CC2CC(=O)Nc2ccc(C)c(C)c2)cc1C (stereo not given)	-0.1	4.6	1.7	-1.4	0.9	439.6*	0.1
SMILES	Efflux pump inh	WT yeast gro inh	T cruzi inh	Beta apoptosis	CSC inhib	Mot1-301 SUMO	Yeast Mot1 SUMO
Cc1[nH]c2ccc(C(=O)OC(C)C(=O)NC3(C#N)CCCCC3)cc2c1C (stereo not given)	0.1	x	3.0	-5.0	-11.8	8.6	x
O=C(/C=C/c1ccc(Cl)cc1Cl)c1nc2ccccc2[nH]1	0.3	6.3	1.7	3.4	47.1	-27.2	x
CN(C(=O)COc1cc(=O)n(C)c2ccccc12)c1ccc(Cl)cc1	0.1	1.9	8.7	2.1	-3.3	447.2*	-0.4
O=C(CN(CC1CCCO1)C(=O)CNS(=O)(=O)c1ccc(F)cc1)NCc1ccccc1 (stereo not given)	0.0	x	6.3	1.4	x	886.2*	0.3
c1ccc(CNc2ncnc3sc4c(c23)CCC4)nc1	0.2	0.3	-5.0	-6.3	-9.3	817.8*	-0.1
O=c1cnc2ccccc2n1Cc1ccccc1C(F)(F)F	0.1	x	0.3	-4.0	-13.7	514.9*	0.2
O=C(N=C1SC2CS(=O)(=O)CC2N1c1ccc(F)c(Cl)c1)C1CC1 (stereo not given)	0.1	x	-0.2	2.8	-2.4	517.7*	-0.2
CC1CN(S(=O)(=O)c2cccc(C(=O)Nc3ccccc3N3CCCC3)c2)CC(C)O1 (stereo not given)	0.0	x	4.1	7.0	1.0	110.4	x
Cc1cc(C)n2c(SCC(C)C)nnc2n1	0.0	-4.7	-29.5	x	-3.7	770.4*	-0.7
CCC(C(=O)N1CCCCCC1)n1nc(C)n2c(cc3occc32)c1=O (stereo not given)	-0.2	x	0.9	-2.7	8.8	86.6	x
CCC(C)(C)n1nnnc1C(c1cccnc1)N1CCC(Cc2ccccc2)CC1 (stereo not given)	0.0	-88.7	64.2*	10.7	8.1	593.6*	0.6
CNS(=O)(=O)c1cccc(C(=O)OCC(=O)Nc2ccc(OC)cc2[N+](=O)[O-])c1	-0.1	-3.4	-4.1	-9.3	-4.1	810.3*	0.3
CN(C)S(=O)(=O)c1cccc(C(=O)NCC(C)(C)CNC(=O)c2cccc(S(=O)(=O)N(C)C)c2)c1	0.4	x	15.7	x	-8.6	21.5	x
Clc1ccccc1C(c1ccccc1)(c1ccccc1)n1ccnc1	-0.2	86.4	43.0	25.2	29.2	661.9*	-1.8
Cc1ccc(C2=NN(CC(=O)NCCN(C)C)C(=O)CC2)cc1	0.0	x	6.3	-0.4	-1.0	-7.7	x
CC1CCCC(N2C(=O)NC(NC(=O)c3ccco3)(C(F)(F)F)C2=O)C1C (stereo not given)	0.1	-4.3	0.2	-6.4	6.5	510.3*	-0.6
COc1ccc(/C=N/NC(=O)CCC(=O)Nc2ccccc2)cc1OC	-0.1	0.3	-11.9	-1.0	-8.4	795.1*	0.6
COc1cc2c(cc1OC)CN(S(=O)(=O)c1cccc(F)c1)CC2	0.1	x	8.2	-2.6	-12.4	+	0.2
O=C(NN=C1CCN(Cc2ccccc2)CC1)C(O)c1ccccc1 (stereo not given)	0.1	-5.6	-9.2	-0.5	8.0	7.2	x
